# Source: PubChem (several laboratories)
# Only some compounds are listed: those with a hit (about 3.3% of all), similar ones and a draw of the others.
# IL1B NFkB pot – enhances IL-1B driven NFkB nuclear translocation. AID 819. hit rate 0.3% among 94,000. HUVEC IL-1B NFkB p65 nuclear translocation imaging. activation, % at 2 µM;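 active means activation above 40%, about the mean plus 3 SD, also judged a hit on visual image review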;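 further: percent activation is computed from the nuclear over cytoplasmic p65 intensity ratio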
# IL1B cytotox – toxic to HUVEC cells under IL-1B stimulation. HUVEC cell count loss, Hoechst imaging, IL-1B stimulated. cell count reduction, % at 2 µM. hit rate 0.41% among 94,000. AID 845;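 active means cell count reduction more than 3 SD above the screen-wide mean, cut at about 70% in these data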;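 further: normalized per plate to untreated control cells as the no-loss baseline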
# IL1B NFkB inh – blocks IL-1B driven NFkB nuclear translocation in HUVEC cells. HUVEC IL-1B NFkB p65 nuclear translocation imaging. inhibition, % at 2 µM. hit rate 0.43% among 94,000. AID 796;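 active means inhibition above about 30% together with a positive call from visual inspection of the well image, limit read from the data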;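 further: nuclear over cytoplasmic p65 intensity ratio measured by imaging; 0% = IL-1B stimulated DMSO wells and 100% = unstimulated DMSO wells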
# HIV Rev-RRE inh – inhibitors of HIV-1 Rev-RRE RNA interaction; Rev peptide-RRE RNA binding, FRET; inhibition, % at 8 µM; hit rate 0.79% among 97,000;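 active means inhibition above the screen-wide mean plus 3 SD, cut at about 35% in these data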;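 further: 0% = median DMSO wells and 100% = median Neomycin B control wells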
# Target sequence (P05866 whole entry, looked up): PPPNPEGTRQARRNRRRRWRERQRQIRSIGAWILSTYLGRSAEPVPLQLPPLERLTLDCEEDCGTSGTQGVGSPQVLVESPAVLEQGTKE
#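 System: Cy5-labelled duplex RRE RNA binding fluorescein-labelled HIV Rev peptide; Signal: fluorescein-to-Cy5 FRET, 480 nm excitation; Also added: labelled Rev peptide; Compound: one concentration, 8 µM nominal; Buffer or medium: HEPES pH 7.5 salt buffer with EDTA; Read-out: % inhibition of FRET ratio versus controls; Schedule: 5 min preincubation and 15 min binding, 25 °C.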
# FAK inh – FAK (human) kinase inhibition | AID 727 | biochemical FAK kinase activity assay | Q05397 | hit rate 0.84% among 97,000 | inhibition, %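 (tested at 7 µM)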; in the data active means inhibition above about 19%;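 further: 0% = DMSO and 100% = reference compound high control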
# Measles CPE – protection of cells from measles virus. Measles virus-infected cells, CPE protection, absorbance. protection (pct of control), % at 4 µM. hit rate 1.5% among 140,000. AID 841; in the data active means protection mostly above about 24%, no sharp cut-off; inactive means mostly below about 26%
# Active calls of the source: *; ? = inconclusive; . = not tested or not shown; [ ] = another dose, or the depositor's remark.
SMILES,IL1B NFkB pot,IL1B cytotox,IL1B NFkB inh,HIV Rev-RRE inh,FAK inh,Measles CPE
O=C(Nc1nc2ccccc2s1)c1ccc(N2CCCCC2)c([N+](=O)[O-])c1,.,.,.,.,.,1
O=C(NNc1nc(-c2ccccc2)c2cc(Br)ccc2n1)c1ccc(S(=O)(=O)N2CCOCC2)cc1,.,.,.,.,.,10
O=C(NC1CCN(C(=O)N2c3ccccc3Sc3ccccc32)CC1)c1ccccc1F,-1,14,1,-3,3,41*
Cc1cc(N2C(=O)C(O)=C(C(=O)c3cccs3)C2c2cccc(O)c2)no1 (stereo not given),-5,7,4,8,-12,19
O=C1CC(c2ccc(F)cc2)Cc2nc(N3CCN(c4ccccc4)CC3)ncc21 (stereo not given),31,-99,-31,6,0,1
C1CCN(CCCNC2C3CC4CC(C3)CC2C4)C1 (stereo not given),.,.,.,.,.,9
O=C1Nc2ccccc2N(O)N1c1cc(-c2cccc(Cl)c2)no1,-2,-5,2,7,0,33*
CCOC(=O)CCSc1nc(-c2ccc3c(c2)OCO3)cc(C(F)(F)F)c1C#N,18,-38,-18,17,-2,6
CCOCCN1CCN(C(=O)CN2CCCC2=O)CC1,.,.,.,.,.,10
CCCc1[nH]nc2c1C(c1cc(OC)ccc1F)C(C#N)=C(N)O2 (stereo not given),0,-50,0,4,18,15
C=CCn1c(SCC(=O)NC2CCS(=O)(=O)C2)nc2scc(C3CC3)c2c1=O (stereo not given),-12,-22,12,3,-1,4
CC(C)Cc1nnc(NC(=O)c2cc(-c3ccccc3)nc3ccccc23)s1,12,-15,-12,5,-1,44*
COc1cccc(Nc2ncccc2C(=O)NCc2ccccc2)c1,7,-17,-7,52*,3,3
O=C(Nc1cnn(Cc2ccc(Cl)c(Cl)c2)c1)c1nc2ncccn2n1,-3,-5,3,1,2,4
Cc1n[nH]c(C)c1N1C(=O)c2cccc3c(N4CCCCCC4)ccc(c23)C1=O,3,-7,-3,134*[fluorescence artefact?],-2,28
O=C(OCCN1C(=O)c2ccccc2C1=O)c1cc(S(=O)(=O)N2CCOCC2)ccc1Cl,3,14,-3,9,7,74*
C=CCn1c(SCC(N)=O)nnc1-c1cccc(Br)c1,-18,-11,18,7,2,35*
NC(=O)CC1(CC(=O)O)CCCCC1,-3,20,3,3,-1,68*
NC(=O)Nc1ccc(F)cc1,-1,-16,1,7,-2,70*
CCc1ccc(C2C(C#N)=C(N)SC(N)=C2C#N)cc1,9,28,-10,41*,0,.
Cc1ccc(NC(=O)CN(C)S(=O)(=O)c2cccc3cccnc23)cc1,2,3,-2,2,-7,49*
CC(=O)c1ccc(NC(=S)N2CC(C)CC(C)C2)cc1 (stereo not given),.,.,.,.,.,27
CCn1nnnc1SCC(=O)N1c2ccccc2Sc2ccccc21,-7,-24,7,3,0,28*
c1ccc(SCCOCCN2CCc3ccccc3C2)cc1,.,.,.,.,.,8
COc1ccccc1NCCC(=O)OCC(=O)NC1CCCCCC1,.,.,.,.,.,10
SMILES,IL1B NFkB pot,IL1B cytotox,IL1B NFkB inh,HIV Rev-RRE inh,FAK inh,Measles CPE
O=[N+]([O-])c1cccc(/C=C/c2nc(C=Nc3ccccc3)c(O)o2)c1,12,-3,-12,41*,1,3
COc1ccc(C2CC(O)(C(C)(C)O)NO2)cc1 (stereo not given),?,0,-42,1,-3,7
CC(C)(C)NC(=O)NC(=O)COC(=O)c1cc(=O)[nH]c2ccccc12,12,21,-12,9,4,35*
CC(=O)c1sc(NC(=O)C(C)C)nc1C,-98,-19,98*,1,-5,3
Brc1ccc(C2Nc3cccc4cccc(c34)N2)s1,.,.,.,.,.,19
Cc1ccc(Cl)cc1NC(=S)NCc1cccn1C,.,.,.,.,.,1
NC(=O)C1(N2CCCCC2)CCN(C(=O)CSc2nc3ccccc3[nH]2)CC1,-2,-14,2,5,-2,41*
Nc1cc(N)c(OCC(F)(F)F)cc1OCC(F)(F)F,3,-8,-3,68*,14,19
c1cc2c3c(cccc3c1)C(N1CCN(C3=Nc4cccc5cccc3c45)CC1)=N2,-13,-2,13,40*,14,.
Clc1ccc2oc3c(Cl)ncnc3c2c1,.,.,.,.,.,4
COCCCn1c(-c2ccco2)nc2ccccc2c1=O,22,-22,-22,5,-2,29*
O=C(O)CCC(=O)Nc1ccc(Sc2ccc([N+](=O)[O-])cc2)cc1,.,.,.,.,.,14
CC(C)OC(=O)CN1C(=O)S/C(=C/c2ccc(N3CCCCC3)o2)C1=O,13,9,-13,136*[fluorescence artefact?],1,18
N#C/C(=C/c1ccc(N2CCOCC2)o1)c1ccc(Cl)cc1,-2,12,2,113*[fluorescence artefact?],1,.
Cc1nnc(N2C(=O)C(O)=C(C(=O)c3ccco3)C2c2ccc(C(C)(C)C)cc2)s1 (stereo not given),6,-7,-6,92*[fluorescence artefact?],-2,5
COc1ccc(-c2ccc(=O)n(CC(=O)NCc3ccco3)n2)cc1,-1,-26,1,-3,8,7
Cc1ccc(C2C(C#N)=C(N)SC(N)=C2C#N)o1,6,-19,-6,92*[fluorescence artefact?],2,6
COc1ccc2c(C(=O)CN3CCN(c4ccccc4)CC3)c[nH]c2c1,16,-36,-16,19,0,28*
COc1cc(OC)cc(C(=O)NN2CCCCC2)c1,-56,-4,56*,4,5,1
O=C(C1CCC1)N1CCC(c2nc3c(nnn3Cc3c(F)cccc3Cl)c(=O)[nH]2)CC1,12,-4,-12,8,-2,41*
O=C(c1ccncc1)N1CCN(C(=O)c2ccco2)CC1,0,-24,0,5,-3,12
CNc1nc2[nH]c(=O)c3c(c2s1)OC(N)=C(C#N)C3c1cccc(F)c1 (stereo not given),23,-40,-23,99*[fluorescence artefact?],-1,21
O=C(Cc1ccccc1)N/N=C/c1ccc(OCC(=O)Nc2ccccc2)cc1,9,10,-8,9,16,3
COc1ccc(NC(=S)N2CCNC(=O)C2CC(=O)Nc2cccc(Cl)c2C)cc1 (stereo not given),.,.,.,.,.,16
CCOC(=O)c1cc2c(=O)n3ccccc3nc2n(CCCOC)c1=NC(=O)c1cccnc1,44*,0,-44,6,-4,5
CSc1nc(N(CCO)CCO)c2sc3nc(-c4ccco4)c4c(c3c2n1)CCC4,.,.,.,.,.,10
CC(=O)NCCn1c(SCc2ccc(C)cc2C)nc2ccccc2c1=O,-5,-2,5,8,0,13
CC(C)(C)C(=O)COC(=O)c1ccc(O)cc1,3,-23,-3,1,-1,55*
CCOC(=O)c1c(NC(=O)CSc2nc3cc(Cl)ccc3c(=O)n2Cc2ccco2)sc(C(=O)N(C)C)c1C,.,.,.,.,.,21
Clc1ccc(-n2cnnn2)cc1,3,2,-3,7,3,24
